Data on four compounds can be found in ChEMBL document CHEMBL4402518, “Identification of Novel Medulloblastoma Cell-Targeting Peptides for Use in Selective Chemotherapy Drug Delivery” (J Med Chem, 2020).

A short description of data set [1]: Selectivity index, ratio of IC50 for human MRC5 cells to IC50 for human DaOY cells incubated for 72 hrs by AlamarBlue cell viability assay. A general note: The colour change of resazurin is a common sign of viable cells or microbes.
A short description of data set [2]: Cytotoxicity against human NHA cells assessed as reduction in cell viability incubated for 72 hrs by AlamarBlue cell viability assay. The format is cell-based. Summed up: (§1)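 Cells treated at increasing concentrations, with viability read 72 hours post-treatment by alamar blue assay. Data are mean ± S.E.M. from 3 independent experiments.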
Data set [3] is described as follows: Ratio of IC50 of compound to IC50 of doxorubicin for cytotoxicity against human NHA cells assessed as reduction in cell viability incubated for 72 hrs by AlamarBlue cell viability assay. Type of data set: cell-based. As to conditions: read-out: Ratio IC50.
Data set [4] is described as follows: Ratio of IC50 of compound to IC50 of doxorubicin for cytotoxicity against human MRC5 cells assessed as reduction in cell viability incubated for 72 hrs by AlamarBlue cell viability assay. The format is cell-based. As to conditions: read-out: Ratio IC50.
Data set [5] can be described thus: Stability in human serum at 250 uM incubated for up to 4 hrs MALDI-TOF analysis. The format is ADME, cell-free.
Data set [6] can be described thus: Stability in mouse serum incubated for up to 4 hrs by LC-MS/MS analysis. The format is ADME, cell-free.
Data set [7] is described as follows: Drug uptake in human DaOY cells assessed as drug internalization at 0.25 uM measured after 3 hrs by flow cytometry. Type of data set: ADME, cell-based. (In general: In flow cytometry, cells or beads pass a laser one at a time.)
Data set [8] in a line: Drug uptake in human DaOY cells assessed as drug localization by measuring punctuate pattern of expression throughout cell cytoplasm, perinuclear and nuclear region at 0.25 uM measured after 15 to 30 mins by confocal microscopy. Type of data set: ADME, cell-based.
Data set [9] in a line: Drug uptake in human DaOY cells assessed as primary life time at 0.25 uM measured after 3 hrs by fluorescence live imaging microscopy analysis. Type of data set: ADME, cell-based.
For data set [10], the system named is MRC5. Description: Cytotoxicity against human MRC5 cells assessed as reduction in cell viability incubated for 72 hrs by AlamarBlue cell viability assay. Type of data set: cell-based. As to conditions: MRC5, 72 h. The procedure, abridged:
as §1

A short description of data set [11]: Drug uptake in human DaOY cells assessed as secondary lifetime at 0.25 uM measured after 3 hrs by fluorescence live imaging microscopy analysis. Type of data set: ADME, cell-based.
A short description of data set [12]: Drug uptake in human DaOY cells assessed as drug internalization at 0.25 uM pretreated with actin polymerization inhibitor/macropinocytosis inhibitor, cytochalasin D 1 hr prior to compound addition and measured after 3 hrs by flow cytometry. The format is ADME, cell-based. Summed up:
(§2)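 To probe endocytic routes, cells were first pre-treated with non-toxic concentrations of one of four inhibitors before compound exposure. The inhibitors were genistein (caveolae), cytochalasin D (actin/macropinocytosis), amiloride hydrochloride (caveolae/macropinocytosis) and chlorpromazine hydrochloride (clathrin).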

Data set [13] can be described thus: Selectivity index, ratio of IC50 for human NHA cells to IC50 for human DaOY cells incubated for 72 hrs by AlamarBlue cell viability assay.
Data set [14] is described as follows: Drug uptake in human DaOY cells assessed as drug internalization at 0.25 uM measured after 15 to 60 mins by confocal microscopy. Type of data set: ADME, cell-based.
Data set [15] in a line: Stability in mouse serum at 250 uM incubated for up to 4 hrs MALDI-TOF analysis. Type of data set: ADME, cell-free.
Data set [16] deals with Daoy. Description: Cytotoxicity against human DaOY cells assessed as reduction in cell viability incubated for 72 hrs by AlamarBlue cell viability assay. The format is functional, cell-based. Summed up:
as §1

Data set [17] is described as follows: Stability in human serum incubated for up to 4 hrs by LC-MS/MS analysis. Type of data set: ADME, cell-free.
The nature of data set [18]: Drug uptake in human DaOY cells assessed as drug internalization at 0.25 uM pretreated with caveloae-uptake inhibitor, genistein 1 hr prior to compound addition and measured after 3 hrs by flow cytometry. Type of data set: ADME, cell-based. Summed up:
as §2

Data set [19] can be described thus: Drug uptake in human DaOY cells assessed as drug localization in perinuclear and nuclear regions of cell at 0.25 uM measured after 15 to 30 mins by confocal microscopy. The format is ADME, cell-based.
Data set [20] is described as follows: Drug uptake in human DaOY cells assessed as drug internalization at 0.25 uM pretreated with clathrin-mediated endocytosis inhibitor, chlorpromazine hydrochloride 1 hr prior to compound addition and measured after 3 hrs by flow cytometry. The format is ADME, cell-based. The procedure, abridged: as §2
Data set [21] in a line: Drug uptake in human DaOY cells assessed as drug localization in nucleus at 0.25 uM measured after 3 hrs by […]. Type of data set: ADME, cell-based.
A short description of data set [22]: Drug uptake in human DaOY cells assessed as drug localization in nucleus at 0.25 uM pretreated with actin polymerization inhibitor/macropinocytosis inhibitor, cytochalasin D 1 hr prior to compound addition and measured after 3 hrs by fluorescence live imaging microscopy analysis. The format is ADME, cell-based.
The nature of data set [23]: Drug uptake in human DaOY cells assessed as drug internalization at 0.25 uM pretreated with caveloae/macropinocytosis inhibitor, amiloride hydrochloride 1 hr prior to compound addition and measured after 3 hrs by flow cytometry. Type of data set: ADME, cell-based. The procedure, abridged: as §2
Data set [24] is described as follows: Drug uptake in human DaOY cells assessed as drug localization in cytoplasm at 0.25 uM pretreated with actin polymerization inhibitor/macropinocytosis inhibitor, cytochalasin D 1 hr prior to compound addition and measured after 3 hrs by fluorescence live imaging microscopy analysis. The format is ADME, cell-based.
The test system of data set [25] is MRC5. Briefly: Cytotoxicity against human MRC5 cells assessed as reduction in cell viability incubated for 72 hrs. The format is cell-based. As to conditions: mrc5, 72 h. The procedure, abridged: as §1
Data set [26] is described as follows: Cytotoxicity against human NHA cells assessed as reduction in cell viability incubated for 72 hrs. Type of data set: cell-based. Summed up:
as §1

Data set [27] can be described thus: Solubility of the compound in water using C-terminal FITC-labeled compound. Type of data set: physicochemical. As to conditions: buffer.
Data set [28] can be described thus: Stability of the compound in water using C-terminal FITC-labeled compound. Type of data set: physicochemical. As to conditions: buffer.
Data set [29] in a line: Drug uptake in human DaOY cells assessed as drug internalization at 0.25 to 100 uM incubated for 24 hrs using C-terminal FITC labeled compound by confocal microscopy. Type of data set: ADME, cell-based. The procedure, abridged: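 Medulloblastoma cells exposed 24 h to fluorescently labelled peptide at 0.25 μM, 25 μM and 100 μM, then imaged by confocal microscopy. Cell membrane stained red, nucleus blue, peptide green. Untreated cells served as control.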

For data set [30], the system named is Daoy. Description: Cytotoxicity against human DaOY cells assessed as reduction in cell viability incubated for 72 hrs. The format is cell-based. Summed up:
as §1

Data set [31] is described as follows: Drug uptake in human DaOY cells assessed as drug internalization at 0.1 to 1000 uM incubated for 24 hrs using C-terminal FITC-labeled compound by flow cytometry. Type of data set: ADME, cell-based. Summed up:
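FITC-labelled peptide at differing concentrations for 24 h, then cell-associated green fluorescence intensity measured by flow cytometry. Cells given non-fluorescent peptide served as control; n = 3 independent experiments.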

Data set [32] deals with Daoy. Description: Binding affinity to human DaOY cell surface measured after 15 mins incubation using C-terminal FITC labeled compound by Live cell confocal microscopy. Type of data set: cell-based.

Calls of active or inactive are those of the source. The calls are words filed in the database; no cut-off is given here. Peptide text beside a SMILES is read from it. * marks the point of attachment. Glutaryl(5-(14-O-Dox)) = COc1cccc2c1C(=O)c1c(O)c3c(c(O)c1C2=O)C[C@@](O)(C(=O)COC(=O)CCCC(=O)*)C[C@@H]3O[C@H]1C[C@H](N)[C@H](O)[C@H](C)O1 A value given as a limit tells only on which side of the number the result lay.

As for `COc1cccc2c1C(=O)c1c(O)c3c(c(O)c1C2=O)C[C@@](O)(C(=O)COC(=O)CCCC(=O)N[C@@H](Cc1ccccc1)C(=O)N[C@@H](CO)C(=O)N[C@@H](CCCNC(=N)N)C(=O)N1CCC[C@H]1C(=O)N[C@@H](C)C(=O)N[C@@H](Cc1ccccc1)C(=O)N[C@@H](CC(C)C)C(=O)O)C[C@@H]3O[C@H]1C[C@H](N)[C@H](O)[C@H](C)O1` ({Glutaryl(5-(14-O-Dox))}-FSRPAFL-OH), the “Ratio IC50” value in data set [1] is 430.2; in [13], 33.7. For the same compound, the IC50 in [2] was determined as 842 nM; in data set [10], 10800 nM; in data set [16] it was 25 nM. Also, the figures for the selectivity ratio at 72 h in data set [3] and in [4] were greater than 7.4 and greater than 72, respectively. The Stability entry in data set [5], in [6], in [15] and in data set [17] was “Stable” each time. The Drug uptake result is “Active” in data set [7], “Active” in [8], “Not Active” in data set [12] and “Active” in data set [14]. For the same compound, the Time in data set [9] is given as 4.3 nanoseconds; in data set [11] it was 1.3 nanoseconds.
On to `COc1cccc2c1C(=O)c1c(O)c3c(c(O)c1C2=O)C[C@@](O)(C(=O)CO)C[C@@H]3O[C@H]1C[C@H](N)[C@H](O)[C@H](C)O1` [DOXORUBICIN], for which the results for the “Ratio IC50” value in [1] and in data set [13] were 16.8 and 12.8, respectively. Further, the half-maximal inhibitory concentration (IC50) in data set [2] was 113 nM; in data set [10], 148 nM; in data set [16], 8.8 nM. Further, the Drug uptake entry in data set [18], in [19], in [20], in data set [21], in [22] and in [23] was “Active” in each case. Further, the Drug uptake entry in data set [24], in [12] and in [14] was “Active” each time. Also, the Time is given as 4.3 nanoseconds in data set [9] and 1.3 nanoseconds in data set [11].
As to H-FSRPAFL-OH, the Activity entry in data set [25], in data set [26] and in data set [30] was “Non-Toxic” throughout. Also, in data set [27], the solubility entry is recorded as “Soluble”. In [28], the Stability result is “Stable”. For the same compound, the Drug uptake result in data set [29] and in [31] was “Active” each time. Moreover, the result in [32] was Active.
With `COc1cccc2c1C(=O)c1c(O)c3c(c(O)c1C2=O)C[C@@](O)(C(=O)COC(=O)CCCC(=O)N[C@H](C(=O)NCC(=O)NCC(=O)N[C@@H](CC(C)C)C(=O)N[C@@H](CO)C(=O)N[C@@H](Cc1c[nH]cn1)C(=O)N[C@@H](CCCNC(=N)N)C(=O)O)C(C)C)C[C@@H]3O[C@H]1C[C@H](N)[C@H](O)[C@H](C)O1` ({Glutaryl(5-(14-O-Dox))}-VGGLSHR-OH), in data set [16], the IC50 turned out to be 130 nM.

A word on the IC50: it is the point on the concentration scale where inhibition reaches its midpoint.
